Screen size: about 2,500 compounds; about 460 (18%) were called active.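 Rule for the calls: active = mean activation above a cutoff of low control average plus 3 SD from the earlier screen (cut at about 12% in these data); inactive = the rest.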 A selection follows.
Test: IANBD-channel fluorescence artefacts in buffer – biochemical, artefact control for cardiac RTF calcium sensitizer project, confirmation (AID 504382)
Conditions: IANBD fluorescence interference counterscreen, EC20 Ca2+, at 7.2 µM, hits give high values, scaled: EC20 calcium 0, EC100 calcium 100
In short: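 Doses – one dose of 7.2 µM, 0.7% DMSO · Buffer or medium – MOPS/KCl/MgCl2/EGTA/NTA/DTT buffer, pH 7.2 · Probe or stimulus – Ca2+ fixed at EC20, 0.472 mM · Measured by – fluorescence intensity, excitation 480 nm, emission 540 nm · Read-out – fluorescence interference versus control range · Timing – 15 min compound exposure at 25 °C · Replication – triplicate wells per compound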
With CCN(CC)c1ccc2cc(C(=O)Nc3ccccn3)c(=O)oc2c1 the fluorescence artifact activation was -0.06% (inactive). In the case of CCOC(=O)/C(C#N)=C(C)/C=C1\Sc2ccccc2N1CC, the fluorescence artifact activation is reported as 4.14% (inactive). For COc1ccc(C(=O)Nc2ccccc2-c2ccccc2)cc1Cl, the fluorescence artifact activation was 0.15% (inactive). For COc1ccc(N(CC(=O)Nc2ccccc2C(=O)NCC(C)C)S(C)(=O)=O)cc1, the fluorescence artifact activation was 0.65% (inactive). For O=c1oc2ccccc2cc1-c1nc(-c2cccs2)cs1, the fluorescence artifact activation was -0.04% (inactive). For Oc1[nH]c2ccccc2c1N=Nc1ccccc1, the fluorescence artifact activation was 11.6% (inactive). In the case of FC(F)(F)c1ccc(-c2nc(=S)[nH][nH]2)cc1, the fluorescence artifact activation is reported as -0.01% (inactive). With CN(C)c1ccc(/C=C/C(=O)c2cc(Cl)ccc2O)cc1 the fluorescence artifact activation was 0.19% (inactive). In the case of CCN(CC)c1ccc2cc(S(=O)(=O)c3ccc(C)cc3)c(=O)oc2c1, the fluorescence artifact activation is reported as 9.02% (inactive). With Cn1cnnc1Sc1nc2ccccc2nc1NS(=O)(=O)c1ccccc1 the fluorescence artifact activation was 4.87% (inactive). With CCOC(=O)/C(C#N)=C/c1ccc(N2CCN(Cc3ccccc3)CC2)cc1 the fluorescence artifact activation was 82.2% (active). In the case of O=C(c1ccncc1)N(Cc1ccccc1)Cc1nc2ccccc2c(=O)[nH]1, the fluorescence artifact activation is reported as 0.03% (inactive). With CC(C)OC(=O)CN1C(=O)S/C(=C/c2ccc(N3CCCCC3)o2)C1=O the fluorescence artifact activation was 0.64% (inactive). For CCOC(=O)[C@H]1[C@H]2COc3ccccc3[C@@H]2N2C(=O)CN(Cc3ccc(C)cc3)C(=O)[C@@]12C, the fluorescence artifact activation was 0.38% (inactive). For CCCN1C(=O)c2cccc3c(N4CCCCC4)ccc(c23)C1=O, the fluorescence artifact activation was 0.47% (inactive). For O=C1OCC/C1=C\c1ccccc1O, the fluorescence artifact activation was -0.06% (inactive). With O=C(CSc1ccc(Cl)cc1)Nc1nnc(-c2cccc([N+](=O)[O-])c2)s1 the fluorescence artifact activation was 0.01% (inactive). With COc1ccc(-n2c(O)c(/C=N/NS(=O)(=O)c3ccc(C)c([N+](=O)[O-])c3)c3ccccc3c2=O)cc1OC the fluorescence artifact activation was -0.02% (inactive). In the case of COCCNC(=O)[C@H]1C[C@@H]1[C@H](NP(=O)(c1ccccc1)c1ccccc1)c1ccccc1, the fluorescence artifact activation is reported as 1400% (active). In the case of Cn1cc(/C=C2\SC(=S)N(NC(=O)c3cccc(Cl)c3)C2=O)c2ccccc21, the fluorescence artifact activation is reported as 17% (active). For Cc1ccc(CC2C(=O)N(c3ccc(C)cc3)C(=O)C2C)cc1 (configuration not stated), the fluorescence artifact activation was 0.52% (inactive). With Cc1ccc(S(=O)(=O)c2c(N)n(Cc3ccco3)c3nc4ccccc4nc23)cc1 the fluorescence artifact activation was 0.24% (inactive). In the case of O=C(COC(=O)/C=C/c1ccc(Cl)cc1)NCCN1C(=O)CSC1=O, the fluorescence artifact activation is reported as -0.09% (inactive). With CC(C)C12CN(C(=O)c3ccccc3[N+](=O)[O-])CC(C(C)C)(CN(C(=O)c3ccccc3[N+](=O)[O-])C1)C2=O the fluorescence artifact activation was 0.02% (inactive). For O=S(=O)(c1ccc(F)cc1)N1CCN(CCOc2ccccc2)CC1, the fluorescence artifact activation was 361% (active). For COc1ccc(C(=O)Nc2cc(C(C)=O)c(/C=C/N(C)C)oc2=O)cc1, the fluorescence artifact activation was 9.8% (inactive). For OCC[n+]1ccc(/C=C/c2c[nH]c3ccccc23)cc1, the fluorescence artifact activation was 0% (inactive). In the case of COc1ccc(N2CCN(C(=O)c3ccc(OCC4CCCO4)cc3)CC2)cc1 (configuration not stated), the fluorescence artifact activation is reported as 23.9% (active). In the case of CCN(CC(=O)N1CCCC1)S(=O)(=O)c1ccc(OC)cc1, the fluorescence artifact activation is reported as 87% (active). With CCOC(=O)c1c(-c2ccccc2Cl)csc1NC(=O)c1cc(S(=O)(=O)N2CCOCC2)ccc1C the fluorescence artifact activation was -0.04% (inactive). In the case of CC(OC(=O)/C(C#N)=C/c1ccc(N(C)C)cc1)C(=O)N(C)c1ccccc1 (configuration not stated), the fluorescence artifact activation is reported as 0.19% (inactive). For CC1=NN(C(=O)c2ccc(Cn3ccc([N+](=O)[O-])n3)cc2)C(O)(C(F)(F)F)C1 (configuration not stated), the fluorescence artifact activation was 5.1% (inactive). With CC(=O)c1ccc(S(=O)(=O)Nc2ccc(C(=O)N3CCC3)cc2)cc1 the fluorescence artifact activation was 0.27% (inactive). In the case of Cc1ccc(-n2c(C)n[nH]c2=S)cc1, the fluorescence artifact activation is reported as 1.66% (inactive). For N#C/C(=C\c1ccc(N2CCOCC2)o1)C(=O)N1CCOCC1, the fluorescence artifact activation was 0.05% (inactive). With Cn1c(NC(=O)C[n+]2cc(-c3ccc(Cl)cc3)n3c2CCC3)cc(=O)n(C)c1=O the fluorescence artifact activation was 1.86% (inactive). With Cc1cc2nc3c(=O)[nH]c(=O)[nH]c3nc2c([N+](=O)[O-])c1N the fluorescence artifact activation was 0.02% (inactive). For CCCCNc1nc(-c2ccccc2)nc(-n2ccnc2)n1, the fluorescence artifact activation was 1.09% (inactive). In the case of N#C/C(=C/c1ccc(N2CCOCC2)o1)C(=O)NC1CCCCC1, the fluorescence artifact activation is reported as -0.06% (inactive). For COCCN(C(=S)Nc1cccc(OC)c1)C1CCN(C(C)=O)CC1, the fluorescence artifact activation was 0.16% (inactive). For CCOC(=O)CCc1c(C)nc(-n2[nH]c(C)c(CCO)c2=O)[nH]c1=O, the fluorescence artifact activation was 0.03% (inactive). With COc1ccc(Cl)cc1-c1nc(SCC(=O)NC(C)C)n[nH]1 the fluorescence artifact activation was 0.53% (inactive). In the case of Cc1ccc2c(CN3CCCc4ccccc43)cc(=O)oc2c1C, the fluorescence artifact activation is reported as -0.04% (inactive). For O=C(Nc1ccccc1)NC1CS(=O)(=O)CC1O (configuration not stated), the fluorescence artifact activation was 32.8% (active). For CC1CCN(S(=O)(=O)c2ccc(N=NC3=C(O)CC(C)(C)CC3=O)cc2)CC1, the fluorescence artifact activation was 1.03% (inactive). For CN(C)c1ccc(/C=C2\NC(=S)N(Cc3ccccc3)C2=O)cc1, the fluorescence artifact activation was 91.1% (active). With CS(=O)(=O)N(CC(=O)NCCSCc1ccccc1)c1ccccc1 the fluorescence artifact activation was 0.13% (inactive). In the case of O=C(/C=C/c1cn(CC(O)CN2CCCCC2)c2ccccc12)c1cccs1 (configuration not stated), the fluorescence artifact activation is reported as 14.5% (active). For O=c1cc2c(c(-c3ccccc3)n1Cc1ccccc1)[C@H](CCO)NC2, the fluorescence artifact activation was 0.32% (inactive). In the case of O/C(=C\c1nc2ccccc2[nH]1)c1cccs1, the fluorescence artifact activation is reported as 0% (inactive). For Cn1ncc2c(O/N=C(\N)c3ccc(C(F)(F)F)cc3)ncnc21, the fluorescence artifact activation was 18.5% (active). In the case of O=C(CO/N=C/c1ccccc1OC(F)F)NCc1cccs1, the fluorescence artifact activation is reported as 16.6% (active). For COc1ccc(/C=C2\SC(=S)N(CCCC(=O)Nc3ccccc3C(=O)O)C2=O)cc1OC, the fluorescence artifact activation was 5.03% (inactive). For O=[N+]([O-])c1ccc(/C=C/C2=NN(c3ccccc3)C(c3ccco3)C2)cc1 (configuration not stated), the fluorescence artifact activation was 6.35% (inactive). For Cc1cc(Cl)ccc1OCC(=O)NCCOc1nc(N2CCOCC2)nc(N2CCOCC2)n1, the fluorescence artifact activation was 0.1% (inactive). With Cc1cc(/C=C2\SC(=S)N(C)C2=O)c(C)n1-c1ccccc1O the fluorescence artifact activation was 3.34% (inactive). For NC(=O)CC[C@@H]1NC(=O)[C@H](Cc2ccc(O)cc2)NC(=O)c2cc([N+](=O)[O-])cc(F)c2OCC[C@@H](C(N)=O)NC1=O, the fluorescence artifact activation was 0.02% (inactive). With CCN(CC)c1ccc(/C=C/c2cc(-c3ccccc3)c3ccccc3n2)cc1 the fluorescence artifact activation was 3.44% (inactive). With CCOC(=O)c1c(C)[nH]c(C2=NNC(=NC(C)COC)SC2)c1C (configuration not stated) the fluorescence artifact activation was 22% (active). With CCCCOC(=O)Nc1nnc(C(C)C)s1 the fluorescence artifact activation was 148% (active). For COCCNC(=O)c1c(CS(=O)(=O)c2ccccc2)noc1C(=O)NCc1ccccc1, the fluorescence artifact activation was -0.04% (inactive). In the case of CC(C)(C)C1(O)CC(C(F)(F)F)=NN1C(=O)CCCc1ccccc1 (configuration not stated), the fluorescence artifact activation is reported as 0.13% (inactive).

— PubChem BioAssay AID504382 (The Scripps Research Institute Molecular Screening Center, 2011)
